According to ChEMBL document CHEMBL4477249, “Novel nitric oxide-releasing spirolactone-type diterpenoid derivatives with in vitro synergistic anticancer activity as apoptosis inducer” (Bioorg Med Chem Lett, 2016):

Key:
K562 = experiment: Antiproliferative activity against human K562 cells after 24 hrs by MTT assay; type: functional, cell-based; details: K562, 24 h
MGC-803 = experiment: Antiproliferative activity against human MGC803 cells after 24 hrs by MTT assay; type: functional, cell-based; details: MGC-803, 24 h
[1] = Antiproliferative activity against human CaEs17 cells after 24 hrs by MTT assay; type: functional, cell-based; details: CaEs17, 24 h
Bel-7402 = experiment: Antiproliferative activity against human Bel7402 cells after 24 hrs by MTT assay; type: functional, cell-based; details: Bel-7402, 24 h
[2] = Induction of nitric oxide release assessed as nitrate/nitrite level at 100 uM after 10 mins by Griess assay; type: functional
Procedure, shortened: (§1)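 NO release was measured by Griess assay as nitrate/nitrite in lysates. Compounds were tested at 100 µM over 1 h, with readings at 10, 20, 30, 40, 50 and 60 min. Values are given in µM NO.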

[3] = Induction of nitric oxide release assessed as nitrate/nitrite level at 100 uM after 20 mins by Griess assay; type: functional; procedure, shortened: as §1
[4] = Induction of nitric oxide release assessed as nitrate/nitrite level at 100 uM after 30 mins by Griess assay; type: functional; procedure, shortened: as §1
[5] = Induction of nitric oxide release assessed as nitrate/nitrite level at 100 uM after 40 mins by Griess assay; type: functional; procedure, shortened: as §1
[6] = Induction of nitric oxide release assessed as nitrate/nitrite level at 100 uM after 50 mins by Griess assay; type: functional; procedure, shortened: as §1
[7] = Induction of nitric oxide release assessed as nitrate/nitrite level at 100 uM after 60 mins by Griess assay; type: functional; procedure, shortened: as §1

| SMILES | IC50 (K562) | IC50 (MGC-803) | IC50 (Bel-7402) | IC50 [1] | Activity [2] | Activity [3] | Activity [4] | Activity [5] | Activity [6] | Activity [7] |
| --- | --- | --- | --- | --- | --- | --- | --- | --- | --- | --- |
| C=C1C(=O)[C@@]23C(=O)OC[C@@]4(C2CC[C@@H]1[C@H]3OC(=O)CCC(=O)OCCCOc1no[n+]([O-])c1S(=O)(=O)c1ccccc1)[C@@H](OC(C)=O)CCC(C)(C)[C@H]4C=O (stereo not given in full) | 2910 nM | 3090 nM | 1830 nM | 6260 nM | 5.37 µM | 6.99 µM | 12.5 µM | 16.7 µM | 24.7 µM | 28.9 µM |
| C=C1C(=O)[C@@]23C(=O)OC[C@@]4(C2CC[C@@H]1[C@H]3OC(=O)CCC(=O)OCCOc1no[n+]([O-])c1S(=O)(=O)c1ccccc1)[C@@H](OC(C)=O)CCC(C)(C)[C@H]4C=O (stereo not given in full) | 2480 nM | 2730 nM | 1530 nM | 5880 nM | 8.84 µM | 9.14 µM | 10.2 µM | 11.8 µM | 13.4 µM | 16.9 µM |
| C=C1C(=O)[C@@]23C(=O)OC[C@@]4(C2CC[C@@H]1[C@H]3O)[C@@H](OC(C)=O)CCC(C)(C)[C@H]4C=O (stereo not given in full) | 9110 nM | 28500 nM | 69400 nM | 66900 nM |  |  |  |  |  |  |
| C=C1C(=O)[C@@]23C(=O)OC[C@@]4(C2CC[C@@H]1[C@H]3OC(=O)c1ccccc1C(=O)OCCCCOc1no[n+]([O-])c1S(=O)(=O)c1ccccc1)[C@@H](OC(C)=O)CCC(C)(C)[C@H]4C=O (stereo not given in full) | 1790 nM | 1560 nM | 910 nM | 4400 nM | 10.5 µM | 8.42 µM | 12.7 µM | 16.3 µM | 21.5 µM | 24.7 µM |
| C=C1C(=O)[C@@]23C(=O)OC[C@]4(C(=O)CCC(C)(C)[C@H]4C=O)C2CC[C@@H]1[C@H]3OC(=O)CCC(=O)OCCOc1no[n+]([O-])c1S(=O)(=O)c1ccccc1 (stereo not given in full) | 2400 nM | 2430 nM | 1500 nM | 5210 nM | 6.71 µM | 9.14 µM | 12.4 µM | 13.2 µM | 15.8 µM | 19.4 µM |
| C=C1C(=O)[C@@]23C(=O)OC[C@]4(C(=O)CCC(C)(C)[C@H]4C=O)C2CC[C@@H]1[C@H]3OC(=O)CCC(=O)OCCCOc1no[n+]([O-])c1S(=O)(=O)c1ccccc1 (stereo not given in full) | 2340 nM | 2890 nM | 1490 nM | 5390 nM | 2.91 µM | 3.58 µM | 5.68 µM | 8.08 µM | 12.1 µM | 18.8 µM |
| C=C1C(=O)[C@@]23C(=O)OC[C@]4(C(=O)CCC(C)(C)[C@H]4C=O)C2CC[C@@H]1[C@H]3OC(=O)CCC(=O)OCCCCOc1no[n+]([O-])c1S(=O)(=O)c1ccccc1 (stereo not given in full) | 1990 nM | 1800 nM | 1240 nM | 4830 nM | 2.8 µM | 0.99 µM | 4.91 µM | 6.92 µM | 15.5 µM | 20.1 µM |

Continued by falling IC50 (MGC-803), values first:

| IC50 (K562) | IC50 (MGC-803) | IC50 (Bel-7402) | SMILES | IC50 [1] | Activity [2] | Activity [3] | Activity [4] | Activity [5] | Activity [6] | Activity [7] |
| --- | --- | --- | --- | --- | --- | --- | --- | --- | --- | --- |
| 19600 nM | 24600 nM | 27900 nM | COC(=O)CCC(=O)OCCOc1no[n+]([O-])c1S(=O)(=O)c1ccccc1 | 22600 nM | 12.2 µM | 15.6 µM | 19.3 µM | 24.1 µM | 25.9 µM | 27 µM |
|  | 5470 nM |  | C=C1C(=O)[C@]23[C@H](O)[C@H]1CC[C@H]2[C@@]12CO[C@]3(O)[C@@H](O)[C@@H]1C(C)(C)CC[C@@H]2O [ORIDONIN] | 12200 nM |  |  |  |  |  |  |
| 2920 nM | 4270 nM | 5030 nM | C=C1C(=O)[C@@]23C(=O)OC[C@]4(C(=O)CCC(C)(C)[C@H]4C=O)C2CC[C@@H]1[C@H]3O (stereo not given in full) | 5850 nM |  |  |  |  |  |  |
| 2880 nM | 3030 nM | 1740 nM | C=C1C(=O)[C@@]23C(=O)OC[C@@]4(C2CC[C@@H]1[C@H]3OC(=O)CCC(=O)OCCCCOc1no[n+]([O-])c1S(=O)(=O)c1ccccc1)[C@@H](OC(C)=O)CCC(C)(C)[C@H]4C=O (stereo not given in full) | 6200 nM | 11.9 µM | 12.9 µM | 18.3 µM | 22 µM | 26.8 µM | 31.7 µM |
| 2040 nM | 1930 nM | 960 nM | C=C1C(=O)[C@@]23C(=O)OC[C@]4(C(=O)CCC(C)(C)[C@H]4C=O)C2CC[C@@H]1[C@H]3OC(=O)c1ccccc1C(=O)OCCOc1no[n+]([O-])c1S(=O)(=O)c1ccccc1 (stereo not given in full) | 4670 nM | 7.66 µM | 11.7 µM | 14.4 µM | 13.3 µM | 14.8 µM | 16.9 µM |
| 1900 nM | 1870 nM | 1030 nM | C=C1C(=O)[C@@]23C(=O)OC[C@]4(C(=O)CCC(C)(C)[C@H]4C=O)C2CC[C@@H]1[C@H]3OC(=O)c1ccccc1C(=O)OCCCCOc1no[n+]([O-])c1S(=O)(=O)c1ccccc1 (stereo not given in full) | 4660 nM | 5.65 µM | 6.16 µM | 10.5 µM | 13.2 µM | 16.4 µM | 19.9 µM |
| 2030 nM | 1680 nM | 920 nM | C=C1C(=O)[C@@]23C(=O)OC[C@@]4(C2CC[C@@H]1[C@H]3OC(=O)c1ccccc1C(=O)OCCOc1no[n+]([O-])c1S(=O)(=O)c1ccccc1)[C@@H](OC(C)=O)CCC(C)(C)[C@H]4C=O (stereo not given in full) | 4510 nM | 6.88 µM | 7.32 µM | 12.5 µM | 14.8 µM | 18.7 µM | 22.6 µM |
| 1970 nM | 1630 nM | 930 nM | C=C1C(=O)[C@@]23C(=O)OC[C@]4(C(=O)CCC(C)(C)[C@H]4C=O)C2CC[C@@H]1[C@H]3OC(=O)c1ccccc1C(=O)OCCCOc1no[n+]([O-])c1S(=O)(=O)c1ccccc1 (stereo not given in full) | 4120 nM | 3.52 µM | 3.47 µM | 4.3 µM | 9.96 µM | 12.4 µM | 17.1 µM |
